Reference: ChEMBL document CHEMBL5653625, “P21-Activated Kinase Inhibitors FRAX486 and IPA3: Inhibition of Prostate Stromal Cell Growth and Effects on Smooth Muscle Contraction in the Human Prostate” (PLoS One, 2016)
Calls of active or inactive are those of the source. The rule behind the calls is not given here.

Columns and labels:
[1] = species on record: Homo sapiens; test: Inhibition of noradrenaline induced prostate cancer patient derived human Prostate gland strips contraction assessed as reduction in KCl-induced contraction at 300 uM by organ-bath analysis; type: functional, tissue-based
In short: (§1)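 Human prostate strips (6 x 3 x 3 mm) in aerated (95% O2/5% CO2) Krebs-Henseleit, 37°C, pH 7.4, resting tone 4.9 mN after 45 min equilibration; reference contraction to 80 mM KCl, washout, then inhibitor or DMSO added before cumulative noradrenaline, phenylephrine or endothelin concentration-response curves or EFS frequency-response curves; tension expressed as % of KCl contraction.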

[2] = Cytotoxicity against human WPMY-1 cells assessed as reduction in cell viability at 1 to 10 uM incubated for 24 to 72 hrs by WST-8 assay; type: toxicity, cell-based; settings: wpmy-1, 10 µM, TDE = time-dependent effect, dose lower 1 µM, time lower 24 hrs, dose upper 10 µM, time upper 72 hrs
[3] = Cytotoxicity against human WPMY-1 cells assessed as reduction in cell viability at 1 to 10 uM incubated for 24 hrs by WST-8 assay; type: toxicity, cell-based; settings: wpmy-1, 24 h, dose 1-10 µM
[4] = Cytotoxicity against human WPMY-1 cells assessed as reduction in cell proliferation at 1 to 10 uM incubated for 24 hrs by EdU incorporation assay; type: toxicity, cell-based; set-up: scale not given: the % may be the effect or the level left; settings: wpmy-1, 24 h, dose 1-10 µM
[5] = species on record: Homo sapiens; test: Inhibition of phenylephrine induced prostate cancer patient derived human Prostate gland strips contraction assessed as reduction in KCl-induced contraction at 300 uM by organ-bath analysis; type: functional, tissue-based; in short: as §1
[6] = test system: WPMY-1; test: Inhibition of actin filament organization in human WPMY-1 cells assessed as reduction in degree of actin polymerization at 1 uM incubated for 24 hrs by FITC-coupled phalloidin staining based laser scanning microscopy; type: functional, cell-based
In short: (§2)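 Serum-starved WPMY-1 cells grown on chamber slides with inhibitor (1–10 µM) or DMSO for 24 h, then stained for F-actin with FITC-labeled phalloidin and imaged by laser scanning confocal microscopy; filament bundles, protrusions and cell shape judged visually against solvent controls; representative images from 5 independent experiments.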

[7] = species on record: Homo sapiens; test: Inhibition of electric field stimulation induced prostate cancer patient derived human Prostate gland strips contraction assessed as reduction in KCl-induced contraction at 300 uM at 32 Hz frequency by organ-bath analysis; type: functional, tissue-based; in short: as §1
[8] = test system: WPMY-1; test: Inhibition of actin filament organization in human WPMY-1 cells at 1 uM incubated for 24 hrs by FITC-coupled phalloidin staining based laser scanning microscopy; type: functional, cell-based; in short: as §2
[9] = test system: WPMY-1; test: Inhibition of actin filament organization in human WPMY-1 cells assessed as degeneration of protrusions at 1 uM incubated for 24 hrs by FITC-coupled phalloidin staining based laser scanning microscopy; type: functional, cell-based; in short: as §2
[10] = Cytotoxicity against human WPMY-1 cells assessed as cell survival rate at 10 uM incubated for 48 to 72 hrs by WST-8 assay; type: toxicity, cell-based; settings: time 48-72 hrs, read-out: Survival
In short: (§3)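 WPMY-1 human prostate stromal cells kept in RPMI 1640 with 10% FCS and 1% penicillin/streptomycin, 37°C, 5% CO2; switched to FCS-free medium before treatment. Seeded 20,000 cells/well, grown 24 h, then exposed to inhibitor or DMSO (1, 5, 10 µM) for 24, 48 or 72 h with separate controls per period. WST-8 (CCK-8) added, absorbance 450 nm after 2 h at 37°C; 5 independent experiments, means ±SEM.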

[11] = test system: WPMY-1; test: Inhibition of actin filament organization in human WPMY-1 cells at 1 to 10 uM incubated for 24 hrs by FITC-coupled phalloidin staining based laser scanning microscopy; type: functional, cell-based; settings: dose 1-10 µM; in short: as §2
[12] = Cytotoxicity against human WPMY-1 cells assessed as cell survival rate at 1 uM incubated for 24 to 72 hrs by WST-8 assay; type: toxicity, cell-based; settings: time 24-72 hrs, read-out: Survival; in short: as §3
[13] = species on record: Homo sapiens; test: Inhibition of electric field stimulation induced prostate cancer patient derived human Prostate gland strips contraction assessed as reduction in KCl-induced contraction at 100 uM by organ-bath analysis; type: functional, tissue-based; in short: as §1
[14] = Inhibition of actin filament organization in human WPMY-1 cells assessed as rounded cell shape without protrusion at 5 to 10 uM incubated for 24 hrs by FITC-coupled phalloidin staining based laser scanning microscopy; type: functional; settings: dose 5-10 µM; in short: as §2
[15] = Cytotoxicity against human WPMY-1 cells assessed as cell survival rate at 5 to 10 uM incubated for 48 to 72 hrs by WST-8 assay; type: toxicity, cell-based; settings: dose lower 5 µM, time lower 48 hrs, dose upper 10 µM, time upper 72 hrs, read-out: Survival; in short: as §3
[16] = species on record: Homo sapiens; test: Inhibition of electric field stimulation induced prostate cancer patient derived human Prostate gland strips contraction assessed as reduction in KCl-induced contraction at 30 uM at 2 to 32 Hz frequency by organ-bath analysis; type: functional, tissue-based; in short: as §1
[17] = target: Serine/threonine-protein kinase PAK 3 (Homo sapiens, UniProt O75914); test: Inhibition of full length PAK3 (unknown origin) assessed s reduction in substrate phosphorylation using peptide as substrate by FRET based Z-LYTE kinase assay
Serine/threonine-protein kinase PAK 3, sequence (O75914 whole entry): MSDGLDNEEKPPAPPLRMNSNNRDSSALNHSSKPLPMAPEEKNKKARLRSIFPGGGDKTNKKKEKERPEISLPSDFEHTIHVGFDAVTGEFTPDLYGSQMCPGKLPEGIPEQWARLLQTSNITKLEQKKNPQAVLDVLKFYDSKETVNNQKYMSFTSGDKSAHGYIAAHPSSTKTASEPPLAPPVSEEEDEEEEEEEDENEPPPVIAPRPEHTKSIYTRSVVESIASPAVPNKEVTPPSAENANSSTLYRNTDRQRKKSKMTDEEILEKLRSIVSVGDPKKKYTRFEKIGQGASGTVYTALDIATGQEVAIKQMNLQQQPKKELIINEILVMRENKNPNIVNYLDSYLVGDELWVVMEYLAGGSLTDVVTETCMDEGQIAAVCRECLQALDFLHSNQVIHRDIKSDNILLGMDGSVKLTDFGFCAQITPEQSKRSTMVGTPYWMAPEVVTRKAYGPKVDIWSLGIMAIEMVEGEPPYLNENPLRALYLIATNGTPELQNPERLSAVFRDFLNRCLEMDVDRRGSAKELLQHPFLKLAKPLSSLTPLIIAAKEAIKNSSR

[18] = species on record: Homo sapiens; test: Inhibition of noradrenaline induced prostate cancer patient derived human Prostate gland strips contraction assessed as reduction in KCl-induced contraction at 30 uM by organ-bath analysis; type: functional, tissue-based; in short: as §1
[19] = species on record: Homo sapiens; test: Inhibition of phenylephrine induced prostate cancer patient derived human Prostate gland strips contraction assessed as reduction in KCl-induced contraction at 30 uM by organ-bath analysis; type: functional, tissue-based; in short: as §1
[20] = species on record: Homo sapiens; test: Inhibition of electric field stimulation induced prostate cancer patient derived human Prostate gland strips contraction assessed as reduction in KCl-induced contraction at 10 uM by organ-bath analysis; type: functional, tissue-based; in short: as §1
[21] = Effect on DISC1 knockdown-elicited synaptic changes in rat cortical neurons assessed as prevention of spine size reduction preincubated for 60 mins followed by APV WD solution addition and measured after 20 mins by immunofluorescence analysis; type: functional, cell-based; settings: cortical neurone
[22] = Cytotoxicity against human WPMY-1 cells assessed as cell survival rate at 1 uM incubated for 24 hrs by WST-8 assay; type: toxicity, cell-based; settings: read-out: Survival; in short: as §3
[23] = species on record: Homo sapiens; test: Inhibition of endothelin-2 induced prostate cancer patient derived human Prostate gland strips contraction assessed as reduction in KCl-induced contraction at 30 uM by organ-bath analysis; type: functional, tissue-based; in short: as §1
[24] = species on record: Homo sapiens; test: Inhibition of endothelin-1 induced prostate cancer patient derived human Prostate gland strips contraction assessed as reduction in KCl-induced contraction at 10 uM by organ-bath analysis; type: functional, tissue-based; in short: as §1
[25] = target: Serine/threonine-protein kinase PAK 2 (Homo sapiens, UniProt Q13177); test: Inhibition of full length PAK2 (unknown origin) assessed s reduction in substrate phosphorylation using peptide as substrate by FRET based Z-LYTE kinase assay
Serine/threonine-protein kinase PAK 2, sequence (Q13177 whole entry): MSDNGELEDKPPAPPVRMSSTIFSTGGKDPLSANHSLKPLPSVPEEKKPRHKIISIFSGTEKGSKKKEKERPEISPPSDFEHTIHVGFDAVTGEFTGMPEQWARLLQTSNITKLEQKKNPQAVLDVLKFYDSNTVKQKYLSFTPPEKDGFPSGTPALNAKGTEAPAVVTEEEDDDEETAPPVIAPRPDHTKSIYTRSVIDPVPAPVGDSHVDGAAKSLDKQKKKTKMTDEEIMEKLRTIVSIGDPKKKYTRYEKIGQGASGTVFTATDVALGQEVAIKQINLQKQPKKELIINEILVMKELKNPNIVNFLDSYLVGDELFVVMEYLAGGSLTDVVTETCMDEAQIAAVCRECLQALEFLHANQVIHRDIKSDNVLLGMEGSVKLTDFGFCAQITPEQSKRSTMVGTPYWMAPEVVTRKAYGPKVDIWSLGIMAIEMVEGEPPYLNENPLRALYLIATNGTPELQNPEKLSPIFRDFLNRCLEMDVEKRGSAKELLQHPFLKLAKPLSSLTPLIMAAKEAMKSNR

[26] = species on record: Homo sapiens; test: Inhibition of endothelin-1 induced prostate cancer patient derived human Prostate gland strips contraction assessed as reduction in KCl-induced contraction at 30 uM by organ-bath analysis; type: functional, tissue-based; in short: as §1

Oc1ccc2ccccc2c1SSc1c(O)ccc2ccccc12
inhibition [1]: inactive
Activity [2]: Tde
Activity [3]: Dose-Dependent Effect
Activity [4]: 41%
inhibition [5]: inactive
inhibition [6]: Active
inhibition [7]: Active
inhibition [8]: Active
inhibition [9]: Active
viability at 10 µM [10]: 1%
inhibition [11]: Dose-Dependent Effect
viability at 1 µM [12]: 55%
inhibition [13]: inactive
inhibition (INH) [14]: 100%

CCn1c(=O)c(-c2ccc(Cl)cc2Cl)cc2cnc(Nc3ccc(N4CCNCC4)c(F)c3)nc21
viability at up to 10 µM [15]: 1%
Activity [2]: Tde
Activity [3]: Dose-Dependent Effect
inhibition [16]: Active
Activity [4]: 45%
IC50 [17]: 10 nM
inhibition [18]: inactive
inhibition [6]: Active
inhibition [19]: inactive
inhibition [20]: inactive
inhibition [8]: Active
EC50 [21]: 500 nM
inhibition [9]: Active
viability at 24 h, 1 µM [22]: 55%
inhibition [23]: Active
inhibition [11]: Dose-Dependent Effect
inhibition [24]: inactive
IC50 [25]: 10 nM
inhibition [26]: Active
inhibition (INH) [14]: 100%
